“And” between values parts separate entries of the source, which are not always exact repeats. Identical values can stand only once.

Assay [1] addresses T1, Peroxisome proliferator-activated receptor gamma (Homo sapiens, UniProt P37231).
T1 sequence (P37231 whole entry): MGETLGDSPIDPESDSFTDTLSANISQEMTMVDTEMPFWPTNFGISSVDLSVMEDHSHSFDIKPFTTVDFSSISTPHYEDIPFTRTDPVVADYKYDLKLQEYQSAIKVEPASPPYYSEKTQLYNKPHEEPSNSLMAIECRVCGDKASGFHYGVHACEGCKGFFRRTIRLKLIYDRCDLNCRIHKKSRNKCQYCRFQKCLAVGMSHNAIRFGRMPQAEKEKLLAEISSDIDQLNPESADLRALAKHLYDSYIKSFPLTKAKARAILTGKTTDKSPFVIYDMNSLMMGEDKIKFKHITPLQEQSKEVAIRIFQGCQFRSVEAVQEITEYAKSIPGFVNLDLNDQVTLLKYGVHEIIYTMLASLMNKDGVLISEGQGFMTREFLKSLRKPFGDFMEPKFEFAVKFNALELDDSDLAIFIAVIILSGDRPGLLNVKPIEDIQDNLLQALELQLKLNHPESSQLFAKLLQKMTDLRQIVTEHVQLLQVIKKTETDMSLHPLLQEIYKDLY
Kind of assay: Binding affinity towards peroxisome proliferator activated receptor gamma (PPAR gamma); weakly active.

For assay [2], the target named is T1, Peroxisome proliferator-activated receptor gamma. Kind of assay: Binding affinity towards human peroxisome proliferator activated receptor gamma (PPAR gamma) was determined by HTRF assay; weakly active.
The target of assay [3] is T2, Peroxisome proliferator-activated receptor alpha (Homo sapiens, UniProt Q07869).
T2 sequence (Q07869 whole entry): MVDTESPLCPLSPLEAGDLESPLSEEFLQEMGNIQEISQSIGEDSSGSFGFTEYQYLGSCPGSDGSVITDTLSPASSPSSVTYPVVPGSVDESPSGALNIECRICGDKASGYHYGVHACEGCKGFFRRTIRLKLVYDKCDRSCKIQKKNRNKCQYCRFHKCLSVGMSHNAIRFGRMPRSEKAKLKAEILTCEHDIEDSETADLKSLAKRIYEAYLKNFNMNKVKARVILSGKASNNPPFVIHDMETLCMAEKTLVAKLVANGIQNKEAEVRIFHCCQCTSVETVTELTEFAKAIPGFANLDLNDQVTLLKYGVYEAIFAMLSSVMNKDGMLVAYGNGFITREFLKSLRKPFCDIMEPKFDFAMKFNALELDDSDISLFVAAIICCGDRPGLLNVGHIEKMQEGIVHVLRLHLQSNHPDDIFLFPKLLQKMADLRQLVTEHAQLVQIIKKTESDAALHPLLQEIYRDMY
Briefly: Binding affinity towards peroxisome proliferator activated receptor alpha (PPAR alpha); weakly active.

Assay [4] deals with T2, Peroxisome proliferator-activated receptor alpha. Briefly: Binding affinity towards human peroxisome proliferator activated receptor gamma (PPAR alpha) by HTRF assay; Weakly active. On the technique in general: Time-resolved FRET reads energy transfer from a long-lived donor to a nearby acceptor.
Assay [5] concerns the target T1, Peroxisome proliferator-activated receptor gamma. Briefly: Binding affinity towards peroxisome proliferator activated receptor gamma (PPAR gamma); Not active. A digest of the protocol:
(§1)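 Scintillation proximity (SPA) radioligand binding assay run at 15 C. The IC50 is converted to an apparent Ki with the Cheng-Prusoff equation.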

In assay [6] the target is T2, Peroxisome proliferator-activated receptor alpha. Kind of assay: Binding affinity towards peroxisome proliferator activated receptor alpha (PPAR alpha); Not active. A digest of the protocol: as §1
In the next assay the test system is Mus musculus. Kind of assay: Fasting plasma glucose levels after 30 mg/kg peroral administration in db/db Mouse. The note with it: route oral. The class given is functional. In short, it runs like this:
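db/db (lepr db-3J/lepr db-3J) mice dosed orally once daily for 11 days; fasting plasma glucose measured at day 11. Correction is expressed as mean glucose lowering, as a percentage of the difference between vehicle-treated db/db and lean control mice.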

In assay [7] the target is T2, Peroxisome proliferator-activated receptor alpha. Kind of assay: Binding affinity towards human peroxisome proliferator activated receptor alpha (PPAR alpha) by HTRF assay; Not active.
Assay [8] relates to Rattus norvegicus. Kind of assay: Brown adipose tissue weight in Sprague-Dawley rat after 30 mg/kg peroral administration. The note with it: route oral, 30 mg/kg.
Assay [9] relates to Rattus norvegicus. Briefly: Total Cholesterol change in Sprague-Dawley rat after 30 mg/kg peroral administration. The note with it: route oral.
For assay [10], the system named is Rattus norvegicus. Kind of assay: Body weight of Sprague-Dawley rat after 30 mg/kg peroral administration. The note with it: route oral, 30 mg/kg.

As for `CCCc1c(OC(C(=O)O)c2ccccc2)ccc(C(=O)CC)c1O` (configuration not stated), the Ki result in assay [1], in assay [2] and in assay [3] was “Partially active” in each case.

As to `Cc1cccc(Nc2cc(Cl)nc(SCC(=O)O)n2)c1C` [PIRINIXIC ACID], the EC50 entry in [4] was “Partially active”. Also, the Ki result in assay [5] and in assay [6] was “Not Active” throughout. The FPG correction in the assay with Mus musculus turned out to be 20%.

In the case of `CN(CCOc1ccc(CC2SC(=O)NC2=O)cc1)c1ccccn1.O=C(O)/C=C\C(=O)O` (configuration not stated) [ROSIGLITAZONE MALEATE], the Ki result in [7] and in [6] was “Not Active” each time. Besides, the BAT weight in the assay on Rattus norvegicus [8] was 0.74 g and 0.63 g. Moreover, the Change in the assay with Rattus norvegicus [9] stood at 1%. In the assay with Rattus norvegicus [10], the Body weight was 310 g and 322 g.

These data come from ChEMBL document CHEMBL1136228 (Bioorg Med Chem Lett, 2003).
